Calls of active or inactive are those of the source. The calls are words filed in the database; no cut-off is given here.
How the values were obtained:
[1] = Induction of adiponectin biosynthesis in human BMMSC cells assessed as adiponectin level at 10 uM measured after 7 days by ELISA (IDX Control = 100 +/- 57 pg/ml); type: functional, Mesenchymal stem cells; conditions: time 7 day
[2] = Induction of leptin biosynthesis in human BMMSC cells assessed as leptin level at 10 uM measured after 7 days by ELISA (RVB = 18 + /- 18 pg/ml); type: functional, Mesenchymal stem cells; conditions: time 7 day
[3] = Induction of adiponectin biosynthesis in human BMMSC cells assessed as fold increase in production at 30 uM measured after 7 days by ELISA relative to IDX control; type: functional, Mesenchymal stem cells; conditions: time 7 day, 168 h
In short: (§1)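 Human bone-marrow MSCs grown in low-glucose DMEM (1 g/L) with 10% FBS, 1% penicillin-streptomycin and 1% Glutamax. Compounds were given in adipogenic IDX medium, refreshed on days 3 and 6. On day 7, supernatant adiponectin was quantified by Quantikine ELISA against the IDX control. Mean ± SD, n = 3 independent experiments; one-way ANOVA with post-hoc tests.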

[4] = Induction of adiponectin biosynthesis in human BMMSC cells assessed as adiponectin level at 5 uM measured after 7 days by ELISA (IDX Control = 100 +/- 57 pg/ml); type: functional, Mesenchymal stem cells; conditions: time 7 day; in short: as §1
[5] = Induction of leptin biosynthesis in human BMMSC cells assessed as leptin level at 5 uM measured after 7 days by ELISA (RVB = 18 + /- 18 pg/ml); type: functional, Mesenchymal stem cells; conditions: time 7 day
[6] = tested on: Mesenchymal stem cells; assay: Induction of adipogenesis in human BMMSC cells assessed as increase in lipid droplet accumulation at 5 uM after 7 days by Oil red O and hematoxylin staining based assay relative to IDX control; type: functional, cell-based; conditions: time 7.0 day
In short: (§2)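 hBM-MSCs grown in low-glucose DMEM (1 g/L) with 10% FBS, Glutamax and penicillin-streptomycin, then differentiated in IDX medium containing compound, refreshed on days 3 and 6. On day 7, cells fixed in 10% neutral buffered formalin for 40 min and stained with 0.2% Oil Red O for 15 min, nuclei with hematoxylin. Dye eluted in isopropanol and read at 540 nm against IDX control.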

[7] = Induction of adiponectin biosynthesis in human BMMSC cells assessed as adiponectin level measured after 7 days by ELISA; conditions: Mesenchymal stem cells, 168 h
[8] = tested on: Mesenchymal stem cells; assay: Induction of adipogenesis in human BMMSC cells assessed as increase in lipid droplet accumulation at 30 uM after 7 days by Oil red O and hematoxylin staining based assay relative to IDX control; type: functional, cell-based; conditions: time 7.0 day; in short: as §2
[9] = Induction of leptin biosynthesis in human BMMSC cells assessed as fold increase in production at 30 uM measured after 10 days by ELISA relative to control; conditions: time 10 day
[10] = Induction of leptin biosynthesis in human BMMSC cells assessed as leptin level at 1 uM measured after 7 days by ELISA (RVB = 18 + /- 18 pg/ml); type: functional, Mesenchymal stem cells; conditions: time 7 day
[11] = Induction of adiponectin biosynthesis in human BMMSC cells assessed as adiponectin level at 300 uM measured after 7 days by ELISA (IDX Control = 100 +/- 57 pg/ml); type: functional, Mesenchymal stem cells; conditions: time 7 day; in short: as §1
[12] = Induction of leptin biosynthesis in human BMMSC cells assessed as leptin level at 300 uM measured after 7 days by ELISA (RVB = 18 + /- 18 pg/ml); type: functional, Mesenchymal stem cells; conditions: time 7 day

| Structure (SMILES) | Activity [1] [pg/mL] | Activity [2] [pg/mL] | also measured |
| --- | --- | --- | --- |
| Cc1cc(O)c(C(=O)/C=C/c2ccc(F)c(F)c2)c(=O)o1 | 432 | 76 | – |
| Cc1cc(O)c(C(=O)/C=C/c2ccccn2)c(=O)o1 | 396 | 95 | – |
| Cc1cc(O)c(C(=O)/C=C/c2ccc(O)c(O)c2)c(=O)o1 | 243 | 16 | – |
| Cc1cc(O)c(C(=O)/C=C/c2ccsc2)c(=O)o1 | 486 | 193 | – |
| COc1cc(/C=C/C(=O)c2c(O)cc(C)oc2=O)ccc1O (stereo in doubt; form 1) [listing 1 of 2 here] | – | – | fold change (FC) [3]: 3.3 |
| Cc1cc(O)c(C(=O)/C=C/c2cc(F)cc(F)c2)c(=O)o1 | 172 | 33 | – |
| Cc1cc(O)c(C(=O)/C=C/c2ccc(F)cc2)c(=O)o1 | 576 | 30 | – |
| CCc1ccc(CCOc2ccc(CC3SC(=O)NC3=O)cc2)nc1 (configuration not stated) [PIOGLITAZONE] | – | – | Activity [4]: 812 pg/mL; Activity [5]: 33 pg/mL; Activity [6]: Active; EC50 [7]: 600 nM |
| COc1cc(/C=C/C(=O)c2c(O)cc(C)oc2=O)ccc1F | 567 | 40 | – |
| COc1ccc(/C=C/C(=O)c2c(O)cc(C)oc2=O)cc1OC | 747 | 80 | – |
| Cc1cc(O)c(C(=O)/C=C/c2c[nH]c3ccccc23)c(=O)o1 | 396 | 41 | – |
| Cc1cc(O)c(C(=O)/C=C/c2ccc(C)c(C)c2)c(=O)o1 | 438 | 17 | – |
| Cc1cc(O)c(C(=O)/C=C/c2ccccc2)c(=O)o1 | 580 | 38 | – |
| COc1cc(/C=C/C(=O)c2c(O)cc(C)oc2=O)ccc1O (stereo in doubt; form 1) [listing 2 of 2 here] | – | – | Activity [8]: Active |
| Cc1cc(O)c(C(=O)/C=C/c2ccoc2)c(=O)o1 | 320 | 171 | – |
| COc1cc(/C=C/C(=O)c2c(O)cc(C)oc2=O)ccc1O (stereo in doubt; form 2) | 399 | 82 | fold change (FC) [3]: 3.18; fold change (FC) [9]: 2.58 |
| C[C@@H]1C[C@H]2[C@@H]3CCC4=CC(=O)C=C[C@]4(C)[C@@]3(F)[C@@H](O)C[C@]2(C)[C@@]1(O)C(=O)CO [DEXAMETHASONE] | – | – | Activity [10]: 632 pg/mL |
| Cc1cc(O)c(C(=O)/C=C/c2ccc3c(c2)OCO3)c(=O)o1 | 208 | 91 | – |
| CC(=O)Oc1ccccc1C(=O)O [ASPIRIN] | – | – | Activity [11]: 330 pg/mL; Activity [12]: 20 pg/mL |
| COc1ccc(Cl)cc1C(=O)NCCc1ccc(S(=O)(=O)NC(=O)NC2CCCCC2)cc1 [GLYBURIDE] | – | – | Activity [4]: 475 pg/mL; Activity [5]: 30 pg/mL; Activity [6]: Active |

Source: ChEMBL document CHEMBL5385854, “Discovery of PPARγ and glucocorticoid receptor dual agonists to promote the adiponectin and leptin biosynthesis in human bone marrow mesenchymal stem cells” (Eur J Med Chem, 2023)
